Laboratory results: ChEMBL document CHEMBL5058577, “EUbOPEN Chemogenomics Library 2 (Multiplex)” (2022)

Tested on: U2OS
Assay: Multiplex assay against U2OS
Type: toxicity, cell-based
Details: human
How it was run: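 Compound was added to live cells that had been stained at seeding with Hoechst33342, BioTracker Green Microtubule Cytoskeleton Dye, MitoTracker Red and Annexin V Alexa Fluor 680, and imaging followed on a CQ1 microscope at 37°C and 5% CO2. CellPathfinder machine-learning gating divided cells into Hoechst high-intensity objects or normal cells, normal cells into healthy, pyknosed or fragmented nuclei, and pyknosed cells into mitotic or apoptotic. Tubulin, mitochondrial-mass and membrane-permeability phenotypes are per cents of healthy-nucleus cells.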

[1] = 12 h, 1 µM, compound concentration 1 uM, replicate 1
[2] = 12 h, 1 µM, compound concentration 1 uM, replicate 2
[3] = 12 h, 10 µM, compound concentration 10 uM, replicate 1
[4] = 12 h, 10 µM, compound concentration 10 uM, replicate 2
[5] = 24 h, 1 µM, compound concentration 1 uM, replicate 1
[6] = 24 h, 1 µM, compound concentration 1 uM, replicate 2
[7] = 24 h, 10 µM, compound concentration 10 uM, replicate 1
[8] = 24 h, 10 µM, compound concentration 10 uM, replicate 2
[9] = 48 h, 1 µM, compound concentration 1 uM, replicate 1
[10] = 48 h, 1 µM, compound concentration 1 uM, replicate 2
[11] = 48 h, 10 µM, compound concentration 10 uM, replicate 1
[12] = 48 h, 10 µM, compound concentration 10 uM, replicate 2

COc1cc(NC(=O)CCN2CCC(OC(=O)Nc3ccccc3-c3ccccc3)CC2)c(Cl)cc1CNC[C@H](O)c1ccc(O)c2[nH]c(=O)ccc12 [BATEFENTEROL]
Population Apoptotic (%) [1]: 68%
Population Fragmented Nuclei (%) [1]: 29%
Population Healthy Nuclei (%) [1]: 49%
Population Hoechst High Intensity Objects (%) [1]: 4%
Population Membrane Permeable-Phenotype (%) [1]: 5%
Population Mitochondria Different-Phenotype (%) [1]: 5%
Population Mitotic Cells (%) [1]: 31%
Population Normal (%) [1]: 95%
Population Pyknosed Nuclei (%) [1]: 21%
Population Tubulin-Different-Phenotype (%) [1]: 4%
Total Cell Count [1]: 159
Population Apoptotic (%) [2]: 85%
Population Fragmented Nuclei (%) [2]: 14%
Population Healthy Nuclei (%) [2]: 78%
Population Hoechst High Intensity Objects (%) [2]: 1%
Population Membrane Permeable-Phenotype (%) [2]: 9%
Population Mitochondria Different-Phenotype (%) [2]: 6%
Population Mitotic Cells (%) [2]: 14%
Population Normal (%) [2]: 98%
Population Pyknosed Nuclei (%) [2]: 7%
Population Tubulin-Different-Phenotype (%) [2]: 7%
Total Cell Count [2]: 98
Population Apoptotic (%) [3]: 72%
Population Fragmented Nuclei (%) [3]: 37%
Population Healthy Nuclei (%) [3]: 44%
Population Hoechst High Intensity Objects (%) [3]: 6%
Population Membrane Permeable-Phenotype (%) [3]: 60%
Population Mitochondria Different-Phenotype (%) [3]: 67%
Population Mitotic Cells (%) [3]: 27%
Population Normal (%) [3]: 93%
Population Pyknosed Nuclei (%) [3]: 18%
Population Tubulin-Different-Phenotype (%) [3]: 75%
Total Cell Count [3]: 196
Population Apoptotic (%) [4]: 88%
Population Fragmented Nuclei (%) [4]: 18%
Population Healthy Nuclei (%) [4]: 59%
Population Hoechst High Intensity Objects (%) [4]: 7%
Population Membrane Permeable-Phenotype (%) [4]: 57%
Population Mitochondria Different-Phenotype (%) [4]: 95%
Population Mitotic Cells (%) [4]: 11%
Population Normal (%) [4]: 92%
Population Pyknosed Nuclei (%) [4]: 22%
Population Tubulin-Different-Phenotype (%) [4]: 97%
Total Cell Count [4]: 82
Population Apoptotic (%) [5]: 74%
Population Fragmented Nuclei (%) [5]: 27%
Population Healthy Nuclei (%) [5]: 55%
Population Hoechst High Intensity Objects (%) [5]: 2%
Population Membrane Permeable-Phenotype (%) [5]: 9%
Population Mitochondria Different-Phenotype (%) [5]: 9%
Population Mitotic Cells (%) [5]: 25%
Population Normal (%) [5]: 97%
Population Pyknosed Nuclei (%) [5]: 17%
Population Tubulin-Different-Phenotype (%) [5]: 5%
Total Cell Count [5]: 182
Population Apoptotic (%) [6]: 100%
Population Fragmented Nuclei (%) [6]: 12%
Population Healthy Nuclei (%) [6]: 75%
Population Hoechst High Intensity Objects (%) [6]: 1%
Population Membrane Permeable-Phenotype (%) [6]: 5%
Population Mitochondria Different-Phenotype (%) [6]: 6%
Population Mitotic Cells (%) [6]: 0%
Population Normal (%) [6]: 98%
Population Pyknosed Nuclei (%) [6]: 11%
Population Tubulin-Different-Phenotype (%) [6]: 2%
Total Cell Count [6]: 103
Population Apoptotic (%) [7]: 79%
Population Fragmented Nuclei (%) [7]: 38%
Population Healthy Nuclei (%) [7]: 38%
Population Hoechst High Intensity Objects (%) [7]: 4%
Population Membrane Permeable-Phenotype (%) [7]: 32%
Population Mitochondria Different-Phenotype (%) [7]: 59%
Population Mitotic Cells (%) [7]: 20%
Population Normal (%) [7]: 95%
Population Pyknosed Nuclei (%) [7]: 22%
Population Tubulin-Different-Phenotype (%) [7]: 44%
Total Cell Count [7]: 199
Population Apoptotic (%) [8]: 73%
Population Fragmented Nuclei (%) [8]: 29%
Population Healthy Nuclei (%) [8]: 42%
Population Hoechst High Intensity Objects (%) [8]: 9%
Population Membrane Permeable-Phenotype (%) [8]: 52%
Population Mitochondria Different-Phenotype (%) [8]: 91%
Population Mitotic Cells (%) [8]: 26%
Population Normal (%) [8]: 90%
Population Pyknosed Nuclei (%) [8]: 27%
Population Tubulin-Different-Phenotype (%) [8]: 91%
Total Cell Count [8]: 93
Population Apoptotic (%) [9]: 82%
Population Fragmented Nuclei (%) [9]: 26%
Population Healthy Nuclei (%) [9]: 54%
Population Hoechst High Intensity Objects (%) [9]: 3%
Population Membrane Permeable-Phenotype (%) [9]: 3%
Population Mitochondria Different-Phenotype (%) [9]: 5%
Population Mitotic Cells (%) [9]: 17%
Population Normal (%) [9]: 96%
Population Pyknosed Nuclei (%) [9]: 19%
Population Tubulin-Different-Phenotype (%) [9]: 3%
Total Cell Count [9]: 242
Population Apoptotic (%) [10]: 85%
Population Fragmented Nuclei (%) [10]: 17%
Population Healthy Nuclei (%) [10]: 64%
Population Hoechst High Intensity Objects (%) [10]: 4%
Population Mitochondria Different-Phenotype (%) [10]: 1%
Population Mitotic Cells (%) [10]: 14%
Population Normal (%) [10]: 95%
Population Pyknosed Nuclei (%) [10]: 17%
Population Tubulin-Different-Phenotype (%) [10]: 1%
Total Cell Count [10]: 123
Population Apoptotic (%) [11]: 92%
Population Fragmented Nuclei (%) [11]: 41%
Population Healthy Nuclei (%) [11]: 39%
Population Hoechst High Intensity Objects (%) [11]: 6%
Population Membrane Permeable-Phenotype (%) [11]: 31%
Population Mitochondria Different-Phenotype (%) [11]: 43%
Population Mitotic Cells (%) [11]: 7%
Population Normal (%) [11]: 93%
Population Pyknosed Nuclei (%) [11]: 18%
Population Tubulin-Different-Phenotype (%) [11]: 23%
Total Cell Count [11]: 221
Population Apoptotic (%) [12]: 94%
Population Fragmented Nuclei (%) [12]: 29%
Population Healthy Nuclei (%) [12]: 32%
Population Hoechst High Intensity Objects (%) [12]: 10%
Population Membrane Permeable-Phenotype (%) [12]: 38%
Population Mitochondria Different-Phenotype (%) [12]: 70%
Population Mitotic Cells (%) [12]: 5%
Population Normal (%) [12]: 89%
Population Pyknosed Nuclei (%) [12]: 37%
Population Tubulin-Different-Phenotype (%) [12]: 48%
Total Cell Count [12]: 105

N#Cc1c(N)nc(SCc2csc(-c3ccc(Cl)cc3)n2)c(C#N)c1-c1ccc(OCCO)cc1 [CAPADENOSON]
Population Apoptotic (%) [1]: 78%
Population Fragmented Nuclei (%) [1]: 25%
Population Healthy Nuclei (%) [1]: 65%
Population Hoechst High Intensity Objects (%) [1]: 5%
Population Membrane Permeable-Phenotype (%) [1]: 14%
Population Mitochondria Different-Phenotype (%) [1]: 4%
Population Mitotic Cells (%) [1]: 21%
Population Normal (%) [1]: 94%
Population Pyknosed Nuclei (%) [1]: 8%
Population Tubulin-Different-Phenotype (%) [1]: 10%
Total Cell Count [1]: 236
Population Apoptotic (%) [2]: 80%
Population Fragmented Nuclei (%) [2]: 18%
Population Healthy Nuclei (%) [2]: 75%
Population Hoechst High Intensity Objects (%) [2]: 1%
Population Membrane Permeable-Phenotype (%) [2]: 5%
Population Mitochondria Different-Phenotype (%) [2]: 2%
Population Mitotic Cells (%) [2]: 20%
Population Normal (%) [2]: 98%
Population Pyknosed Nuclei (%) [2]: 6%
Population Tubulin-Different-Phenotype (%) [2]: 1%
Total Cell Count [2]: 150
Population Apoptotic (%) [3]: 64%
Population Fragmented Nuclei (%) [3]: 35%
Population Healthy Nuclei (%) [3]: 40%
Population Hoechst High Intensity Objects (%) [3]: 5%
Population Membrane Permeable-Phenotype (%) [3]: 70%
Population Mitochondria Different-Phenotype (%) [3]: 37%
Population Mitotic Cells (%) [3]: 35%
Population Normal (%) [3]: 94%
Population Pyknosed Nuclei (%) [3]: 24%
Population Tubulin-Different-Phenotype (%) [3]: 65%
Total Cell Count [3]: 255
Population Apoptotic (%) [4]: 68%
Population Fragmented Nuclei (%) [4]: 24%
Population Healthy Nuclei (%) [4]: 56%
Population Hoechst High Intensity Objects (%) [4]: 0%
Population Membrane Permeable-Phenotype (%) [4]: 49%
Population Mitochondria Different-Phenotype (%) [4]: 61%
Population Mitotic Cells (%) [4]: 31%
Population Normal (%) [4]: 99%
Population Pyknosed Nuclei (%) [4]: 18%
Population Tubulin-Different-Phenotype (%) [4]: 70%
Total Cell Count [4]: 102
Population Apoptotic (%) [5]: 87%
Population Fragmented Nuclei (%) [5]: 23%
Population Healthy Nuclei (%) [5]: 64%
Population Hoechst High Intensity Objects (%) [5]: 3%
Population Membrane Permeable-Phenotype (%) [5]: 9%
Population Mitochondria Different-Phenotype (%) [5]: 4%
Population Mitotic Cells (%) [5]: 12%
Population Normal (%) [5]: 96%
Population Pyknosed Nuclei (%) [5]: 12%
Population Tubulin-Different-Phenotype (%) [5]: 6%
Total Cell Count [5]: 263
Population Apoptotic (%) [6]: 61%
Population Fragmented Nuclei (%) [6]: 16%
Population Healthy Nuclei (%) [6]: 71%
Population Hoechst High Intensity Objects (%) [6]: 0%
Population Membrane Permeable-Phenotype (%) [6]: 5%
Population Mitochondria Different-Phenotype (%) [6]: 2%
Population Mitotic Cells (%) [6]: 38%
Population Normal (%) [6]: 99%
Population Tubulin-Different-Phenotype (%) [6]: 2%
Total Cell Count [6]: 176
Population Apoptotic (%) [7]: 71%
Population Fragmented Nuclei (%) [7]: 36%
Population Healthy Nuclei (%) [7]: 37%
Population Hoechst High Intensity Objects (%) [7]: 5%
Population Membrane Permeable-Phenotype (%) [7]: 47%
Population Mitochondria Different-Phenotype (%) [7]: 38%
Population Mitotic Cells (%) [7]: 28%
Population Normal (%) [7]: 94%
Population Pyknosed Nuclei (%) [7]: 26%
Population Tubulin-Different-Phenotype (%) [7]: 47%
Total Cell Count [7]: 253
Population Apoptotic (%) [8]: 69%
Population Fragmented Nuclei (%) [8]: 25%
Population Healthy Nuclei (%) [8]: 49%
Population Hoechst High Intensity Objects (%) [8]: 2%
Population Membrane Permeable-Phenotype (%) [8]: 34%
Population Mitochondria Different-Phenotype (%) [8]: 58%
Population Mitotic Cells (%) [8]: 30%
Population Normal (%) [8]: 97%
Population Pyknosed Nuclei (%) [8]: 24%
Population Tubulin-Different-Phenotype (%) [8]: 60%
Total Cell Count [8]: 95
Population Apoptotic (%) [9]: 80%
Population Fragmented Nuclei (%) [9]: 23%
Population Healthy Nuclei (%) [9]: 67%
Population Hoechst High Intensity Objects (%) [9]: 3%
Population Membrane Permeable-Phenotype (%) [9]: 9%
Population Mitochondria Different-Phenotype (%) [9]: 6%
Population Mitotic Cells (%) [9]: 20%
Population Normal (%) [9]: 96%
Population Pyknosed Nuclei (%) [9]: 8%
Population Tubulin-Different-Phenotype (%) [9]: 6%
Total Cell Count [9]: 355
Population Apoptotic (%) [10]: 84%
Population Fragmented Nuclei (%) [10]: 12%
Population Healthy Nuclei (%) [10]: 79%
Population Hoechst High Intensity Objects (%) [10]: 0%
Population Membrane Permeable-Phenotype (%) [10]: 6%
Population Mitochondria Different-Phenotype (%) [10]: 3%
Population Mitotic Cells (%) [10]: 15%
Population Normal (%) [10]: 99%
Population Tubulin-Different-Phenotype (%) [10]: 5%
Total Cell Count [10]: 220
Population Apoptotic (%) [11]: 86%
Population Fragmented Nuclei (%) [11]: 44%
Population Healthy Nuclei (%) [11]: 30%
Population Hoechst High Intensity Objects (%) [11]: 5%
Population Membrane Permeable-Phenotype (%) [11]: 46%
Population Mitochondria Different-Phenotype (%) [11]: 31%
Population Mitotic Cells (%) [11]: 13%
Population Normal (%) [11]: 94%
Population Pyknosed Nuclei (%) [11]: 25%
Population Tubulin-Different-Phenotype (%) [11]: 37%
Total Cell Count [11]: 285
Population Apoptotic (%) [12]: 66%
Population Fragmented Nuclei (%) [12]: 30%
Population Healthy Nuclei (%) [12]: 49%
Population Hoechst High Intensity Objects (%) [12]: 4%
Population Membrane Permeable-Phenotype (%) [12]: 45%
Population Mitochondria Different-Phenotype (%) [12]: 45%
Population Mitotic Cells (%) [12]: 33%
Population Normal (%) [12]: 95%
Population Pyknosed Nuclei (%) [12]: 20%
Population Tubulin-Different-Phenotype (%) [12]: 50%
Total Cell Count [12]: 109
